Each structure is given as a SMILES string. Calls of active or inactive are those of the source. The calls are words filed in the database; no cut-off is given here.

The target of series [1] is Metabotropic glutamate receptor 4 (Rattus norvegicus) (UniProt P31423). The series can be described thus: Positive allosteric modulation of rat mGlu4 receptor expressed in HEK293 cells co-expressing Gi/Gq assessed as increase in glutamate-induced calcium flux preincubated for 10 mins followed by glutamate addition measured for 3 mins by Fluo4-AM dye based fluorescence assay relative to control. The class given is functional, cell-based. For orientation: Calcium flux is commonly read through the fluorescence of an indicator in the cells.
Chain of Metabotropic glutamate receptor 4 (Rattus norvegicus) (P31423 whole entry): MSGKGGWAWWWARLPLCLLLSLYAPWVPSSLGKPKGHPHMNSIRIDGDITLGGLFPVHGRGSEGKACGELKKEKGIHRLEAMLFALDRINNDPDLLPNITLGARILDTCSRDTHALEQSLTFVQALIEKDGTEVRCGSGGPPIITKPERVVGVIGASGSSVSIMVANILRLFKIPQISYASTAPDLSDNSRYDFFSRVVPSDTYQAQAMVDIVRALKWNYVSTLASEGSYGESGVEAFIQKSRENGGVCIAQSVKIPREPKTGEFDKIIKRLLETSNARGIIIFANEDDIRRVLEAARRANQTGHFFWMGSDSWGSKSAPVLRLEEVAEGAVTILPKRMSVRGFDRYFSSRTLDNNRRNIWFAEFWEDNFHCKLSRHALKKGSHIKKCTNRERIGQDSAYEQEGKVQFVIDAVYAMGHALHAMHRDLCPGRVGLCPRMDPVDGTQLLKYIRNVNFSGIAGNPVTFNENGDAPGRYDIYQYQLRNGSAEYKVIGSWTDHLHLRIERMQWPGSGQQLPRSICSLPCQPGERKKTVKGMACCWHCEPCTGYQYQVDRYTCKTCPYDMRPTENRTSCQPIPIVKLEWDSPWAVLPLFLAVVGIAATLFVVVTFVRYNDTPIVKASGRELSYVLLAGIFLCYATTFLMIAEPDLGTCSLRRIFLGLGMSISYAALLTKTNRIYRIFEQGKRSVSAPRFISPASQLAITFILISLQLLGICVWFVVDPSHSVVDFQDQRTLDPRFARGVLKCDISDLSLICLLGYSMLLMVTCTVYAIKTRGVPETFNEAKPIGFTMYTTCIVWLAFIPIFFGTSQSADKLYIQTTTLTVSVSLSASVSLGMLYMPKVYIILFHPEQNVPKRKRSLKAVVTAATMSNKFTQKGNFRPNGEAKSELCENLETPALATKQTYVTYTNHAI

Series [2] has as its target T1, Metabotropic glutamate receptor 4 (Homo sapiens, UniProt Q14833). The series is described as follows: Agonist activity at recombinant human mGlu4 receptor expressed in HEK293 cells co-expressing chimeric Gi/Gq protein assessed as increase in calcium flux at 3 uM after 10 mins by Fluo4-AM dye based fluorescence assay relative to control. The class given is functional, cell-based. In short, it runs like this:
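Human mGluR4 co-expressed in HEK293 cells with the chimeric Gi/Gq (GqTOP) protein, loaded with Fluo4-AM. Compound was added alone and calcium signal recorded for 10 min, compared with the buffer-evoked basal signal.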

For series [3], the target named is Metabotropic glutamate receptor 8 (Homo sapiens) (UniProt O00222). The series is described as follows: Agonist activity at human mGlu8 receptor expressed in HEK293 cells co-expressing Gi/Gq assessed as increase in intracellular calcium level at 10 uM after 10 mins by Fluo4-AM dye based fluorescence assay relative to control. The class given is functional, cell-based. In short, it runs like this:
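Human mGluR8 in transiently transfected HEK293 cells loaded with Fluo4-AM. Compound alone was added and fluorescence followed for 10 min. Stimulation is expressed relative to the maximal glutamate response.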

The target of series [4] is D(1A) dopamine receptor (Homo sapiens) (UniProt P21728). The series is described as follows: Agonist activity at D1 receptor (unknown origin) at 10 uM.
Chain of D(1A) dopamine receptor (Homo sapiens) (P21728 whole entry): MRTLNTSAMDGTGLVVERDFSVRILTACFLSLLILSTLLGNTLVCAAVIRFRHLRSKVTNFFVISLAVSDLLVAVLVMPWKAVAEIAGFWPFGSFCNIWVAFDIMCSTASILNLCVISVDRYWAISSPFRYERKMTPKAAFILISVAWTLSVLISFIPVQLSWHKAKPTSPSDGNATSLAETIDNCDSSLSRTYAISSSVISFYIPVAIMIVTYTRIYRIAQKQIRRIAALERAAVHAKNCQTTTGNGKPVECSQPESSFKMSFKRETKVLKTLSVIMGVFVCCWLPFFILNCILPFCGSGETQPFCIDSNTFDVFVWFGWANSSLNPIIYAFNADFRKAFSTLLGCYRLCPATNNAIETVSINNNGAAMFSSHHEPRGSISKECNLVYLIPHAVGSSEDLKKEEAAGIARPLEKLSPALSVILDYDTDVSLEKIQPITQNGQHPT
Series [5] shares this target. The series is described as follows: Antagonist activity at D1 receptor (unknown origin) at 10 uM.
The target in series [6] is Adenosine receptor A2a (Homo sapiens) (UniProt P29274). The series can be described thus: Positive allosteric modulation of A2A receptor (unknown origin) at 10 uM.
Chain of Adenosine receptor A2a (Homo sapiens) (P29274 whole entry): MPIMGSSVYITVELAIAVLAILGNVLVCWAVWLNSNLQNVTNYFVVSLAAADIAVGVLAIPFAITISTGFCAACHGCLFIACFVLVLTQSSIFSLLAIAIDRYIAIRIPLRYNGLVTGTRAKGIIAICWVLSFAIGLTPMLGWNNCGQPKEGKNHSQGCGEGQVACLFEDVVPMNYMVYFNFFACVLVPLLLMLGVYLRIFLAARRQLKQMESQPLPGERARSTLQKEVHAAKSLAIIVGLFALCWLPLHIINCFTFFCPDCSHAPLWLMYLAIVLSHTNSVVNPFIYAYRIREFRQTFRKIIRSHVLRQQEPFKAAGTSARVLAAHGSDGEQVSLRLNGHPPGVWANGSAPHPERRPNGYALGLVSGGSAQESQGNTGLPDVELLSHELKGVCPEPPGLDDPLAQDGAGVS
For series [7] the target is unchanged. The series can be described thus: Antagonist activity at A2A receptor (unknown origin) at 10 uM.
The target in series [8] is Mitogen-activated protein kinase kinase kinase 7 (Homo sapiens) (UniProt O43318). The series can be described thus: Inhibition of TAK1 (unknown origin) at 10 uM.
Chain of Mitogen-activated protein kinase kinase kinase 7 (Homo sapiens) (O43318 whole entry): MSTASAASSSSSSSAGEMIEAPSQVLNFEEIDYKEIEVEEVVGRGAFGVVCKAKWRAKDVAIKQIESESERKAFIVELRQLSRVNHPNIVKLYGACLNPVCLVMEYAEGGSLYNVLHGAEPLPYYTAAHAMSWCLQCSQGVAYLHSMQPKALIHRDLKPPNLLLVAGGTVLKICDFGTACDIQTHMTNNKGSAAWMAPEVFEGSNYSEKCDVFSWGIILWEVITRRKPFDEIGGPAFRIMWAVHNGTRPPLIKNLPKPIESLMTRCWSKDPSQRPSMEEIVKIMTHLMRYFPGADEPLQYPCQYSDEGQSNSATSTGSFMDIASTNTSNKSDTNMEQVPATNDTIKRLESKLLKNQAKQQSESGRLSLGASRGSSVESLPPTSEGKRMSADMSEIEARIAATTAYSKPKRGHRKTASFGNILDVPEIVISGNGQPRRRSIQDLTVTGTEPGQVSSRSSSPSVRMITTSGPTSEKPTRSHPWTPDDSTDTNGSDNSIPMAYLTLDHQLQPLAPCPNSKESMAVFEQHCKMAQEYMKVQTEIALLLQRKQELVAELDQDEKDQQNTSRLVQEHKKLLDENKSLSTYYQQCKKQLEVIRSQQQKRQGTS
Series [9] relates to Rattus norvegicus. The series is described as follows: Protection against 6-OHDA induced parkinsonian motor deficit in Sprague-Dawley rat assessed as increase in slow activity at 30 mg/kg, ip after 28 days post surgery. The class given is functional, organism-based. In short, it runs like this:
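Adult male Sprague−Dawley rats with bilateral 6-OHDA striatal lesions given compound 30 mg/kg ip or vehicle at T0; spontaneous locomotor activity (active time, slow activity, rearing) counted in 5-min bins versus pre-surgery vehicle; n = 10.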

For series [10], the target named is T1, Metabotropic glutamate receptor 4. The series can be described thus: Positive allosteric modulation of recombinant human mGlu4 receptor expressed in HEK293 cells co-expressing Gi/Gq assessed as increase in glutamate-induced calcium flux preincubated for 10 mins followed by glutamate addition measured for 3 mins by Fluo4-AM dye based fluorescence assay. The class given is functional, cell-based. The conditions noted are these: read-out: EC50.

The target in series [11] is Metabotropic glutamate receptor 4 (Rattus norvegicus, UniProt P31423). The series is described as follows: Positive allosteric modulation of rat mGlu4 receptor expressed in HEK293 cells co-expressing Gi/Gq assessed as increase in glutamate-induced calcium flux preincubated for 10 mins followed by glutamate addition measured for 3 mins by Fluo4-AM dye based fluorescence assay. The class given is functional, cell-based.
Chain of Metabotropic glutamate receptor 4 (Rattus norvegicus, UniProt P31423) (P31423 whole entry): as the sequence (P31423 whole entry) above

The nature of series [12]: Cmax in Sprague-Dawley rat at 1 mg/kg, iv administered as single dose by LC-MS/MS analysis. The conditions noted are these: in vivo. The class given is ADME, organism-based. More on the design: dose 1 mg/kg, route intravenous.
Series [13] is described as follows: Tmax in Sprague-Dawley rat plasma at 30 mg/kg, ip administered as single dose by LC-MS/MS analysis. The class given is ADME, organism-based. In short, it runs like this:
(§1)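 Single-dose plasma PK after ip (10 or 30 mg/kg) or oral (10 mg/kg) dosing in rats, and oral 10 mg/kg dosing in mice. […] Values are mean ±SEM of 3 rats or 2 mice.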

Series [14] in a line: Tmax in Sprague-Dawley rat plasma at 10 mg/kg, po administered as single dose by LC-MS/MS analysis. The class given is ADME, organism-based. The gist of the method:
as §1

A short description of series [15]: AUC (0 to infinity) in Sprague-Dawley rat plasma at 10 mg/kg, po administered as single dose by LC-MS/MS analysis. The class given is ADME, organism-based. More on the design: dose 10 mg/kg, time infinity, route oral. The gist of the method:
(§2)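 Rats given a single oral dose of 10 mg/kg. The first plasma sample was taken at 15 min, and sampling continued to 24 h postdose. Brain was sampled at 30 min. Values are the mean (±SEM) of 3 rats.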

A short description of series [16]: Drug uptake in Sprague-Dawley rat brain at 10 mg/kg, ip after 30 mins post dose administered as single dose by LC-MS/MS analysis. The class given is ADME, organism-based. The conditions noted are these: read-out: Drug uptake. The gist of the method:
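Rats dosed ip at 10 or 30 mg/kg. Plasma Cmax, Tmax, half-life and AUC0–inf were determined. Brain concentration was measured 30 min postdose, and brain/plasma ratio was taken at 30 min. Values are the mean (±SEM) of 3 rats.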

A short description of series [17]: Ratio of drug level in Sprague-Dawley rat brain to plasma at 10 mg/kg, ip after 30 mins post dose administered as single dose by LC-MS/MS analysis. The class given is ADME, organism-based. The conditions noted are these: read-out: BPR. In short, it runs like this: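 Single dose ip (10 or 30 mg/kg, rat) or oral (10 mg/kg, rat or mouse); plasma Cmax, Tmax, half-life, AUC0−inf derived; brain concentration and brain/plasma ratio at 30 min postdose. Mean of 3 rats or 2 mice.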

A short description of series [18]: Ratio of drug uptake in Sprague-Dawley rat brain at 10 mg/kg, ip to EC50 for rat mGlu4 receptor expressed in HEK293 cells. The gist of the method: (§3)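 Rats received a single ip or oral dose. Brain concentration was measured 30 min postdose, mean of 3 rats, and divided by the EC50 measured in cell lines overexpressing rat mGluR4.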
Series [19] can be described thus: Ratio of drug uptake in Sprague-Dawley rat brain at 30 mg/kg, ip to EC50 for rat mGlu4 receptor expressed in HEK293 cells. In short, it runs like this:
as §3

A short description of series [20]: Oral bioavailability in Sprague-Dawley rat plasma at 10 mg/kg administered as single dose by LC-MS/MS analysis. The class given is ADME, organism-based.
The subject of the next series is Plasma. The series can be described thus: Drug level in Sprague-Dawley rat plasma at 10 mg/kg, po administered as single dose measured at 24 hrs post dose by LC-MS/MS analysis. The class given is ADME, organism-based. Conditions: in vivo. In short, it runs like this:
as §2

Series [21] can be described thus: Plasma concentration in Sprague-Dawley rat at 30 mg/kg, ip after 240 mins. The class given is ADME, organism-based. The gist of the method:
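Rats dosed 30 mg/kg ip; plasma sampled over time, brain measured at 30 and 60 min; brain/plasma ratio averaged over 30 and 60 min.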

A short description of series [22]: Drug uptake in Sprague-Dawley rat brain at 30 mg/kg, ip after 30 mins. The class given is ADME, organism-based. Conditions: read-out: Drug uptake.
The nature of series [23]: Drug uptake in Sprague-Dawley rat brain at 30 mg/kg, ip after 120 mins. The class given is ADME, organism-based. The conditions noted are these: read-out: Drug uptake.
A short description of series [24]: Ratio of fraction unbound in Sprague-Dawley rat brain at 30 mg/kg, ip after 240 mins to EC50 for rat mGlu4 receptor expressed in HEK293 cells.
The nature of series [25]: Drug uptake in Sprague-Dawley rat brain at 10 mg/kg, po after 60 mins post dose administered as single dose by LC-MS/MS analysis. The class given is ADME, organism-based. Conditions: read-out: Drug uptake. In short, it runs like this:
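Rats given a single oral dose of 10 mg/kg. Brain concentrations were measured at 30, 60 and 90 min postdose, and brain AUC0–inf was determined. Values are the mean of three rats. Lower limit of quantification was 1 ng/mL.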

Series [26] has as its system Rattus norvegicus. The series can be described thus: Toxicity in 6-OHDA induced parkinsonian motor deficit Sprague-Dawley rat model assessed as induction of overacting rearing behavior up to 30 mg/kg, ip. The class given is organism-based. Conditions: in vivo.
Series [27] concerns Rattus norvegicus. The series can be described thus: Toxicity in 6-OHDA induced parkinsonian motor deficit Sprague-Dawley rat model assessed as induction of dyskinesia at 30 mg/kg, ip. The class given is organism-based. Conditions: in vivo.

T1 sequence (Q14833 whole entry): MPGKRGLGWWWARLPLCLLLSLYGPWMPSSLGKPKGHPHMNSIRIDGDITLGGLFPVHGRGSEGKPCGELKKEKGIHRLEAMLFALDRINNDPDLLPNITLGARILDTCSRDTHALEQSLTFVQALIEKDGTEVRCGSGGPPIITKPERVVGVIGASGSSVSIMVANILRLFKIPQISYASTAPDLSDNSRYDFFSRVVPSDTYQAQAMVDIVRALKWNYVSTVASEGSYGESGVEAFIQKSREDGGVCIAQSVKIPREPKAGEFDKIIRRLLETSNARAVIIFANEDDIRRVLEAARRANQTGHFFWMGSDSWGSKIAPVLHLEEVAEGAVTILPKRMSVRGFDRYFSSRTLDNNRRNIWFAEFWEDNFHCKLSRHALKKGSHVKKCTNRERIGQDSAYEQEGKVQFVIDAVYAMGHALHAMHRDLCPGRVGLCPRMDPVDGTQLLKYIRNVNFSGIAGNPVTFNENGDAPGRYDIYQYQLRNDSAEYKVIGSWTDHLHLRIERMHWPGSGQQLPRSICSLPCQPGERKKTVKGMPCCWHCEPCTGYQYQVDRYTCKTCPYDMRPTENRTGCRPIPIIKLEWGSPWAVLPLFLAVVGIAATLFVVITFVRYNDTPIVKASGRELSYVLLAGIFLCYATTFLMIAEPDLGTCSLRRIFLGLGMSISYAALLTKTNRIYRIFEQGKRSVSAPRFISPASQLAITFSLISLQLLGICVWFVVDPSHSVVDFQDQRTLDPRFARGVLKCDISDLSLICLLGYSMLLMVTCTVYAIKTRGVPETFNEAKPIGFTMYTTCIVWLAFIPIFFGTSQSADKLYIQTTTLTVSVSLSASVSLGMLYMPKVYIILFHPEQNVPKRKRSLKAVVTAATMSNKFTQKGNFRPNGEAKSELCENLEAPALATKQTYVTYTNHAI
Chain of Metabotropic glutamate receptor 8 (Homo sapiens) (O00222 whole entry): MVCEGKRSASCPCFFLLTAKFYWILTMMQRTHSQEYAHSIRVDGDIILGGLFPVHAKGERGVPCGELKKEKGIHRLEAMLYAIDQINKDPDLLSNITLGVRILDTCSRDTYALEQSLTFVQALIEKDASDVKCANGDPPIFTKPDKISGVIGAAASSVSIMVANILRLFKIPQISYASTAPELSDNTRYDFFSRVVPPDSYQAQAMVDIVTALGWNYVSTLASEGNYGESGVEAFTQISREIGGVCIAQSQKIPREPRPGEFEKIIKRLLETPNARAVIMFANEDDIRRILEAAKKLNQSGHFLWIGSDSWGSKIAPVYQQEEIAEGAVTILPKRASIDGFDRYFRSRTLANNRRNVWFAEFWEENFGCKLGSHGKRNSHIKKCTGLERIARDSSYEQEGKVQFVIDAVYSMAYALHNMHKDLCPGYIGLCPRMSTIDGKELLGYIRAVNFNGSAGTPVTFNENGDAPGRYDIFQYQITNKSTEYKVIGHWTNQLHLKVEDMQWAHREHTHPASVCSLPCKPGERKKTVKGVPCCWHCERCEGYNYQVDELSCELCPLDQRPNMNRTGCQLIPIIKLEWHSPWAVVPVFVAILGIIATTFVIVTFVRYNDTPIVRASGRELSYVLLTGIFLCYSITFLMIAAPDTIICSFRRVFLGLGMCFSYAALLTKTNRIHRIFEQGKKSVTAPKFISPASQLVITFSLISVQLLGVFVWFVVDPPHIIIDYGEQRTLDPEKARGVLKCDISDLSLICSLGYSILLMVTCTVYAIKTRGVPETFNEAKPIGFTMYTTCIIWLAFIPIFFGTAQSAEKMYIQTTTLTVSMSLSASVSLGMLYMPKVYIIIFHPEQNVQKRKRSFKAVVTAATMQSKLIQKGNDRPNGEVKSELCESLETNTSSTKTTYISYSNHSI

As to `O/N=c1\cc(-c2cc3cccn3cn2)oc2ccc(OCCN3CCOCC3)cc12` [listing 1 of 2 here], the Emax (commonly the maximal effect, on the per cent scale that the assay sets) in [1] was 75%. In addition, the results for the Activity in series [2] and in series [3] were 19% and 23%, respectively. In addition, the outcome in series [4], in series [5], in [6] and in series [7] was inactive. Further, the inhibition entry in [8] was “inactive”. In addition, in the series with Rattus norvegicus [9], the result was Active.
As for `O/N=c1\cc(-c2cc3cccn3cn2)oc2ccc(OCCN3CCOCC3)cc12` [listing 2 of 2 here], the EC50 – broadly, the concentration at which the effect is half-maximal – in series [10] came to 0.046 µM; in series [11] it was 0.027 µM. In [12], the Cmax – broadly, the highest concentration seen after dosing – worked out at 0.444 µg/mL. The values for the Tmax in [13] and in [14] were 15 min and 20 min, respectively. In series [15], the AUC(0-inf) (as a rule, the area under the concentration-time curve extrapolated to infinity) amounted to 0.903 µg·h/mL. For the same compound, the concentration at 0.5 h in series [16] came out at 5650 ng/g; in series [22], 22800 ng/g. Also, in series [17], the Kp at 0.5 h worked out at 3.1. Moreover, the Ratio is 3.6 in series [18], 14.5 in series [19] and 0.2 in series [24]. The bioavailability (usually dose-corrected exposure relative to a reference, in per cent) in series [20] was determined as 54%. Further, the Drug uptake in the series with Plasma is 2 to 10%. Moreover, in [21], the concentration at 4 h worked out at 0.099 µg/mL. Besides, the concentration at 2 h in [23] worked out at 1740 ng/g. Moreover, in series [25], the concentration at 1 h turned out to be 262 ng/g. Besides, the Activity entry in the series on Rattus norvegicus [26] and in the series on Rattus norvegicus [27] was “Non-Toxic” throughout.

The values above are taken from ChEMBL document CHEMBL4017520, “Discovery, Structure-Activity Relationship, and Antiparkinsonian Effect of a Potent and Brain-Penetrant Chemical Series of Positive Allosteric Modulators of Metabotropic Glutamate Receptor 4” (J Med Chem, 2017).
